Reference: ChEMBL document CHEMBL4765486, “Novel Nonsecosteroidal Vitamin D Receptor Modulator Combined with Gemcitabine Enhances Pancreatic Cancer Therapy through Remodeling of the Tumor Microenvironment” (J Med Chem, 2021)
Calls of active or inactive are those of the source. Unless noted, the rule behind the calls is not given here.

Tests used:
DSL-6A/C1 [1] = test: (§1) Potentiation of gemcitabine-induced antitumor activity against luciferase-tagged rat DSL-6A/C1 cells and GFP-tagged LTC-14 cells co-inoculated in orthotropic xenograft BALB/c nude mouse model of pancreatic cancer assessed as reduction in tumor volume at 500 ug/kg, ip administered once every 3 days for 12 days coadministered with gemcitabine at 100 mg/kg and measured after 3 days post last dose by IVIS optical imaging analysis; format: functional, organism-based; settings: dose 500.0 µg/kg, time 12.0 day
How it was run: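 DSL-6A/C1-luci and LTC-14-GFP cells were co-inoculated orthotopically into the pancreas of nude mice, n=5 per group. Treatment began 7 days after grafting (methods) or 14 days (text). Gemcitabine 100 mg/kg ip every 3 days, alone or with compound 500 μg/kg or calcipotriol 60 μg/kg in ethanol/polyoxyethylene castor oil/saline (1:1:18), for 12 days. Tumour growth was followed by bioluminescence imaging.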

LTC-14 [2] = test: Inhibition of rat LTC-14 cells activation assessed as inhibition of PDGFA mRNA expression at 0.5 uM treated under conditioned media of DSL-6A/C1 cells for 24 hrs by q-PCR analysis; format: functional, cell-based
How it was run: (§2)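 LTC-14 PSCs were exposed for 24 h to conditioned medium from rat DSL-6A/C1 cancer cells containing compound at 0.5 μM. Pdgfa, Pdgfb, Fgf2, Hgf and Periodin mRNA were quantified by RT-qPCR. Three repeats, mean ± SD versus CM alone.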

LTC-14 [3] = test: Inhibition of rat LTC-14 cell activation assessed decrease in TGF-beta1 induced Colla1 mRNA expression at 0.5 uM incubated for 24 hrs by q-PCR analysis; format: functional
How it was run: (§3)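 Immortalized rat PSC line LTC-14, about 1×10^5 cells per well, was grown 24 h at 37 °C in 5% CO2. Cells then received compound (0.5 μM) plus TGF-β1 for 24 h; TGF-β1 is stated as 0.5 ng/mL in the text and 5 ng/mL in the methods. Col1a1 and Acta2 mRNA were measured by RT-qPCR. Mean ± SD versus TGF-β1 alone.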

[4] = Cytotoxicity against rat LTC-14 cells assessed as reduction in cell proliferation incubated for 24 hrs by MTT assay; format: cell-based; settings: LTC-14, 24 h
LTC-14 [5] = test: Inhibition of rat LTC-14 cells activation assessed as inhibition of PDGFB mRNA expression at 0.5 uM treated under conditioned media of DSL-6A/C1 cells for 24 hrs by q-PCR analysis; format: functional, cell-based; how it was run: as §2
LTC-14 [6] = test: Inhibition of rat LTC-14 cells activation assessed decrease in TGF-beta1 induced collagen 1 protein expression at 0.5 uM incubated for 24 hrs by Western blot analysis; format: functional, cell-based
How it was run: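 LTC-14 cells were treated for 24 h with compound (0.5 μM) plus TGF-β1 (0.5 ng/mL in the text, 5 ng/mL in the methods). Lysates were run on 10% SDS-PAGE, transferred to PVDF and probed with rabbit anti-collagen I, with β-actin as reference. Bands were quantified by densitometry versus TGF-β1 alone.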

DSL-6A/C1 [7] = test: Antiproliferative activity against rat DSL-6A/C1 cells assessed as reduction in cell viability at 0.5 uM treated with conditioned media of LTC-14 cells for 24 hrs by MTT assay; format: functional, cell-based
How it was run: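 Rat pancreatic cancer DSL-6A/C1 cells were cultured in supernatant from LTC-14 PSCs (PSC-CM) with compound added at 0.5 μM for 24 h. Viability was then read by MTT: 4 h incubation with MTT (5 mg/mL stock), absorbance at 570 nm. Run in triplicate, compared with PSC-CM alone.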

DSL-6A/C1 [8] = test: Antiproliferative activity against rat DSL-6A/C1 cells assessed as reduction in cell viability at 0.5 uM incubated for 24 hrs compound treated LTC-14-CM cells by MTT assay; format: functional, cell-based
How it was run: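 LTC-14 PSCs were pretreated with compound for 24 h. Their collected supernatant was used to culture DSL-6A/C1 cells, and proliferation was read by MTT: 4 h incubation with MTT (5 mg/mL stock), absorbance at 570 nm. Run in triplicate, compared with untreated PSC-CM.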

LTC-14 [9] = test: Inhibition of rat LTC-14 cells activation assessed as reduction in ECM deposition resulting in doxorubicin accumulation in PSC spheres pretreated with compounds followed by doxorubicin addition by laser confocal microscopy analysis; format: functional, cell-based
How it was run: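 LTC-14 cells were grown in 3D culture to form PSC spheres and treated with compounds. Fluorescent doxorubicin was then added, and its penetration into the spheres was imaged by laser confocal microscopy. Three repeats, versus untreated control.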

LTC-14 [10] = test: Inhibition of rat LTC-14 cells activation assessed as inhibition of Hgf mRNA expression at 0.5 uM treated under conditioned media of DSL-6A/C1 cells for 24 hrs by q-PCR analysis; format: functional, cell-based; how it was run: as §2
Mus musculus = test: Inhibition of GFP-tagged rat LTC-14 cells activation in BALB/c nude mouse xenografted along with luciferase-tagged DSL-6A/C1-Luc cells assessed as reduction in alpha-smooth muscle actin expression in tumor at 500 ug/kg, ip administered once every 3 days for 12 days coadministered with gemcitabine at 100 mg/kg by DAPI staining based laser confocal scanning microscopy; format: functional, organism-based; settings: dose 500.0 µg/kg, time 12.0 day
How it was run: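 Tumours were taken from orthotopic co-inoculated nude mice given gemcitabine 100 mg/kg plus compound (500 μg/kg) or calcipotriol (60 μg/kg) ip for 12 days. Sections were fixed in 4% PFA, permeabilised with 0.5% Triton X-100 and blocked in 5% BSA. They were incubated with anti-α-SMA overnight at 4 °C, then an Alexa Fluor 594 secondary for 1 h at 37 °C, DAPI-counterstained and imaged by confocal microscopy.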

LTC-14 [11] = test: Inhibition of rat LTC-14 cells interaction with DSL-6A/C1 cells in conditioned media assessed as inhibition of PDGF-A protein expression at 0.5 uM measured after 24 hrs by Western blot analysis; format: functional, cell-based
How it was run: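 LTC-14 cells were treated for 24 h with DSL-6A/C1 conditioned medium plus compound (0.5 μM). Proteins were separated on 10% SDS-PAGE, transferred to PVDF and probed with rabbit anti-PDGF-A or anti-POSTN, with β-actin as loading reference.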

DSL-6A/C1 [12] = test: as §1, with “inhibition of collagen deposition” for “reduction in tumor volume”, “Masson staining based assay” for “IVIS optical imaging analysis”; format: functional, organism-based; settings: dose 500.0 µg/kg, time 12.0 day
How it was run: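 In the same orthotopic co-inoculation model, mice received gemcitabine 100 mg/kg ip every 3 days plus compound 500 μg/kg ip for 12 days. Animals were sacrificed 3 days after the last dose. Pancreatic tumour sections were stained with H&E for tissue structure and with Masson's trichrome for collagen deposition, imaged at ×100.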

[13] = Cytotoxicity against rat DSL-6A/C1 cells assessed as reduction in cell proliferation at 0.5 uM incubated for 24 hrs by MTT assay; format: cell-based; settings: dsl-6a/c1, 24 h
LTC-14 [14] = test: Inhibition of rat LTC-14 cells activation assessed decrease in TGF-beta1 induced Acta2 mRNA expression at 0.5 uM incubated for 24 hrs by q-PCR analysis; format: functional, cell-based; how it was run: as §3
[15] = Toxicity in orthotropic xenograft BALB/c nude mouse model of pancreatic cancer co-inoculated with rat DSL-6A/C1-Luc cells and LTC-14-GFP cells assessed as hypercalcemia at 500 ug/kg, ip administered once every 3 days for 12 days coadministered with gemcitabine at 100 mg/kg and measured after 3 days post last dose; format: organism-based; settings: in vivo, 0.5 mg/kg, 288 h, dose 500 µg/kg, time 12 day
How it was run: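 Orthotopic DSL-6A/C1-luci/LTC-14-GFP nude mice received gemcitabine 100 mg/kg plus compound 500 μg/kg ip for 12 days. They were sacrificed 3 days after the final dose, and serum was collected for biochemical analysis to assess hypercalcemia.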

## CCn1cc(C(CC)(CC)c2ccc(OCC(C)O)c(C)c2)cc1C(=O)NCCN1CCN(C)CC1 (stereo unspecified)
DSL-6A/C1 [1]
  TGI: Active
LTC-14 [2]
  inhibition: Active
LTC-14 [3]
  inhibition: Active
[4]
  IC50: > 10 µM
LTC-14 [5]
  inhibition: Active
LTC-14 [6]
  inhibition: Active
DSL-6A/C1 [7]
  Activity: inactive
DSL-6A/C1 [8]
  Activity: Active
LTC-14 [9]
  inhibition: Active
LTC-14 [10]
  inhibition: Active
Mus musculus
  inhibition: Active
LTC-14 [11]
  inhibition: Active
DSL-6A/C1 [12]
  Activity: Active
[13]
  Activity: Non-Toxic
LTC-14 [14]
  inhibition: Active
[15]
  Activity: Non-Toxic
